According to ChEMBL document CHEMBL1154212, “Candenatenins A-F, phenolic compounds from the heartwood of Dalbergia candenatensis” (J Nat Prod, 2009):

Key:
Type in all cases: functional, cell-based
[1] = tested on: HT-29; assay: Cytotoxicity against human HT-29 cells by SRB staining-based fluorescence cytometry
Procedure, shortened: (§1)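 Cytotoxicity assay run with camptothecin as the reference anticancer standard.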

[2] = tested on: KB; assay: Cytotoxicity against human KB cells by SRB staining-based fluorescence cytometry; procedure, shortened: as §1
[3] = tested on: MCF7; assay: Cytotoxicity against human MCF7 cells by SRB staining-based fluorescence cytometry; procedure, shortened: as §1
[4] = tested on: HeLa; assay: Cytotoxicity against human HeLa cells by SRB staining-based fluorescence cytometry; procedure, shortened: as §1
[5] = Homo sapiens, HT-29, read-out: IC50
[6] = Homo sapiens, KB, read-out: IC50
[7] = Homo sapiens, MCF7, read-out: IC50
[8] = Homo sapiens, HeLa, read-out: IC50

SMILES	IC50 [1, 5]	IC50 [2, 6]	IC50 [3, 7]	IC50 [4, 8]	IC50 ([1]; ht-29)	IC50 ([2]; kb)	IC50 ([3]; mcf7)	IC50 ([4]; hela)
O=C1C=C[C@](O)(C/C=C/c2ccccc2)CC1 [(1'R)-CANDENATENIN B]	19.7 µM	83.7 µM	54.4 µM	55.7 µM	–	–	–	–
COc1ccc2c(c1O)OC[C@@H]1c3cc4c(cc3O[C@H]21)OCO4	–	–	–	–	Not Active	Not Active	Not Active	Not Active
CC(C)=CCC/C(C)=C/Cc1c(O)cc(O)c2c1O[C@H](c1ccc(O)cc1)CC2=O [SOPHORAFLAVANONE A]	–	–	–	–	Not Active	Not Active	Not Active	Not Active
COc1c(O)ccc([C@@H]2C=Cc3cc(O)ccc3O2)c1OC	–	–	–	–	Not Active	Not Active	Not Active	Not Active
CC[C@@]1(O)C(=O)OCc2c1cc1n(c2=O)Cc2cc3ccccc3nc2-1 [CAMPTOTHECIN]	1.22 µM	1.22 µM	1.22 µM	1.22 µM	–	–	–	–
CO[C@H]1CC(=O)CC[C@@]1(O)C/C=C/c1ccccc1	48.1 µM	85 µM	44.1 µM	53.1 µM	–	–	–	–
COc1ccc([C@@H]2COc3c(ccc(O)c3C/C=C(\C)CCC=C(C)C)C2)cc1	–	–	–	–	Not Active	Not Active	Not Active	Not Active
COc1ccccc1/C=C/C[C@@]1(O)C=CC(=O)CC1	17.8 µM	70.9 µM	48.8 µM	54.2 µM	–	–	–	–
COc1ccc(/C=C/Cc2ccc(O)c(OC)c2OC)cc1O [CANDENATENIN A]	41.1 µM	42.7 µM	74.3 µM	79 µM	–	–	–	–
COc1cc(O)c2c(c1)O[C@H](c1ccccc1)[C@@H](O)C2=O	46.5 µM	73.8 µM	49.3 µM	79 µM	–	–	–	–
COc1ccc2c(c1C/C=C(\C)CCC=C(C)C)OC[C@@H]1c3cc4c(cc3O[C@H]21)OCO4 [NUTIDUCOL]	–	–	–	–	Not Active	Not Active	Not Active	Not Active
